Our source for the Activity, IC90 and IC50 values is ChEMBL document CHEMBL2040715, “Discovery of a Potent HIV Integrase Inhibitor that Leads to a Prodrug with Significant anti-HIV Activity” (ACS Med Chem Lett, 2011).

Where only a bound is given, the exact number is not on record here.

What is called IC90 is the point of the concentration-response curve where the effect stands at 90%. High values mean weaker potency, low ones greater potency. The term IC50 denotes the concentration needed to halve the response being measured.

The target in data set [1] is T1, UDP-glucuronosyltransferase 2B7 (Homo sapiens, UniProt P16662).
T1 sequence (P16662 whole entry): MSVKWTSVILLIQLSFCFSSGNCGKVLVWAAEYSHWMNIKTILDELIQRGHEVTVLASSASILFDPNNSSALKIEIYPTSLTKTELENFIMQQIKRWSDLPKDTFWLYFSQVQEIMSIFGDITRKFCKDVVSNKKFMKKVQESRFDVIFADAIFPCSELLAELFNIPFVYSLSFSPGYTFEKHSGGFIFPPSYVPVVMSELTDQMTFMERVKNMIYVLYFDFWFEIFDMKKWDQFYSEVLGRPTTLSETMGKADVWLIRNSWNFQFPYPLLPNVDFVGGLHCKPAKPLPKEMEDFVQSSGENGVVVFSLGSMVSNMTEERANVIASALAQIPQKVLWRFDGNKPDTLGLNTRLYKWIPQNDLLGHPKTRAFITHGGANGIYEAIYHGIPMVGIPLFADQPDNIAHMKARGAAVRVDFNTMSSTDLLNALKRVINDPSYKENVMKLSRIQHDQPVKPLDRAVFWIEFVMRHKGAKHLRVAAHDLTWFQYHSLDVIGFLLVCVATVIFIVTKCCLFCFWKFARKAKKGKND
Kind of data set: Activity at UGT2B7 in human liver microsomes at 50 uM incubated for 3 mins prior to NADPH-addition measured up to 120 mins by HPLC/UV analysis. In kind it is ADME, Microsome. (In general: Microsomes from liver hold many membrane-bound enzymes, among them those of drug oxidation.)

In data set [2] the target is T2, UDP-glucuronosyltransferase 1A4 (Homo sapiens, UniProt P22310).
T2 sequence (P22310 whole entry): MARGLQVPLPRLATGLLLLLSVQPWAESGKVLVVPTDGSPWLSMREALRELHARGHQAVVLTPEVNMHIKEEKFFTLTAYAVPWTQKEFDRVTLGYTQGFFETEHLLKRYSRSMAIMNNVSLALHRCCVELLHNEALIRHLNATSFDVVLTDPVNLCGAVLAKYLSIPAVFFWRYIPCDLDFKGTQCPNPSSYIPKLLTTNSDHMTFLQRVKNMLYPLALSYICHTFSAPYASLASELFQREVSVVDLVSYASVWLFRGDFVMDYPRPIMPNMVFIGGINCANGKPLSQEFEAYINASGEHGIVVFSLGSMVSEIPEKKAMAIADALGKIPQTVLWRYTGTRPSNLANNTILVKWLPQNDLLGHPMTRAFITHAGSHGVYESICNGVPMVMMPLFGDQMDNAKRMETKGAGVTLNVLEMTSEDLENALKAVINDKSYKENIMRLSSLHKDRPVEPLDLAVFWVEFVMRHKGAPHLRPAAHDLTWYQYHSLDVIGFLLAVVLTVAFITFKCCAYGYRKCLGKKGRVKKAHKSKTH
Kind of data set: Activity at UGT1A4 in human liver microsomes at 50 uM incubated for 3 mins prior to NADPH-addition measured up to 120 mins by HPLC/UV analysis. Format: ADME, Microsome.

Data set [3] concerns the target Human immunodeficiency virus type 1 integrase (Human immunodeficiency virus 1) (UniProt Q7ZJM1). Kind of data set: (§1) Inhibition of HIV1 integrase-mediated strand transfer.
The target of data set [4] is Human immunodeficiency virus type 1 integrase (Human immunodeficiency virus 1, UniProt Q7ZJM1). Described as §1.
The target in data set [5] is T3, UDP-glucuronosyltransferase 1A1 (Homo sapiens, UniProt P22309).
T3 sequence (P22309 whole entry): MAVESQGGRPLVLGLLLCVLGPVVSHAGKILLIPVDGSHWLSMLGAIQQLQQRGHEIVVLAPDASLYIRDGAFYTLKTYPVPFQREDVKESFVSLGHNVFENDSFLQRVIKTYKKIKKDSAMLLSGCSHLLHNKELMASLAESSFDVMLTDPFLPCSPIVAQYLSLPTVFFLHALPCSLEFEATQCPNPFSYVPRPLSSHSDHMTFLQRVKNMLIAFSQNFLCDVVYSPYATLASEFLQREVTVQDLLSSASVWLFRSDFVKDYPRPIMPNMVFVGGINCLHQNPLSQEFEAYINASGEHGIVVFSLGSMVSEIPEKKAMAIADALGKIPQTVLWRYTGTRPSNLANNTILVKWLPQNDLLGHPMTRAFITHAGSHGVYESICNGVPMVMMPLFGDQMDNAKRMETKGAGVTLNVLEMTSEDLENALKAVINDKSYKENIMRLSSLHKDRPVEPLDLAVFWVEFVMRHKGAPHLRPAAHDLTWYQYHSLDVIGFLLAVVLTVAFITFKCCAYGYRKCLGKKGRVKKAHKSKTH
Put plainly: Activity at UGT1A1 in human liver microsomes at 50 uM incubated for 3 mins prior to NADPH-addition measured up to 120 mins by HPLC/UV analysis. Format: ADME, Microsome.

For a further data set, the target named is Cytochrome P450 3A4 (Homo sapiens, UniProt P08684). Put plainly: Inhibition of CYP3A4 in human liver microsomes using triazolam as substrate incubated for 3 mins prior to NAPDH-addition measured after 30 mins by RP-HPLC analysis. Format: ADME, Microsome. The method, boiled down: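 For CYP3A4 with triazolam as substrate (50 mM stock; 200 μM listed), pooled human liver microsomes were used at 0.4 mg/mL protein. Incubation was 30 min with varying inhibitor concentrations, and IC50 came from kinetic analysis.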

In the next data set the target is Cytochrome P450 2D6 (Homo sapiens, UniProt P10635). Put plainly: Inhibition of CYP2D6 in human liver microsomes using dextromethorphan as substrate incubated for 3 mins prior to NAPDH-addition measured after 60 mins by RP-HPLC analysis.
Cytochrome P450 2D6, sequence (P10635 whole entry): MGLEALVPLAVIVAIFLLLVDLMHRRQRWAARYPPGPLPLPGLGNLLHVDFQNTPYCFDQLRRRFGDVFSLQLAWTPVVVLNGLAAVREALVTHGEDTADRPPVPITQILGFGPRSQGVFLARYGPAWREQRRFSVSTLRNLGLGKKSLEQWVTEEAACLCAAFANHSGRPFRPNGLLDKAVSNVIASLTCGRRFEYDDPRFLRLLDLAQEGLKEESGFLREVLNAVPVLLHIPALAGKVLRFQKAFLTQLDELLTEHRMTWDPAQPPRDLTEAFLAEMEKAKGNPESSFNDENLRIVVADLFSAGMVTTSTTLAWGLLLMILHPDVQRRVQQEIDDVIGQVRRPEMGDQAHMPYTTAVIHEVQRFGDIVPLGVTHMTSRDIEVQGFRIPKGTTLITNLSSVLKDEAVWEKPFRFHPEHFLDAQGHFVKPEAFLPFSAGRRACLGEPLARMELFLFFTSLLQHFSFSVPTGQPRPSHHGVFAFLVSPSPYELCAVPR

Cytochrome P450 3A4, sequence (P08684 whole entry): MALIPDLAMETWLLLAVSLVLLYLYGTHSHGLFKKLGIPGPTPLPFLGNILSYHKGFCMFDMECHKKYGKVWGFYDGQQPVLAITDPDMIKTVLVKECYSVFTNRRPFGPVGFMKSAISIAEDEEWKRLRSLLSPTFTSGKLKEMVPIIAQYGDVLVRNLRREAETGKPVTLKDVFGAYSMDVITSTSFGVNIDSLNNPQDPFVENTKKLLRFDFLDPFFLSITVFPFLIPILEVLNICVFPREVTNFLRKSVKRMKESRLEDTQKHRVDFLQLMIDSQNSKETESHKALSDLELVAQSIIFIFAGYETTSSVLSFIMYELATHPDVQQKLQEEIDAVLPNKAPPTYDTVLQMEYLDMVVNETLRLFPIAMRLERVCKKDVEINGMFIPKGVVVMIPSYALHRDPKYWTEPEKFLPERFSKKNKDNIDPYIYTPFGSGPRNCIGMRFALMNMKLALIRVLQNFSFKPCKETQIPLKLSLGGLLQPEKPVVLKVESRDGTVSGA
Human immunodeficiency virus type 1 integrase (Human immunodeficiency virus 1), sequence (Q7ZJM1 as listed by the source): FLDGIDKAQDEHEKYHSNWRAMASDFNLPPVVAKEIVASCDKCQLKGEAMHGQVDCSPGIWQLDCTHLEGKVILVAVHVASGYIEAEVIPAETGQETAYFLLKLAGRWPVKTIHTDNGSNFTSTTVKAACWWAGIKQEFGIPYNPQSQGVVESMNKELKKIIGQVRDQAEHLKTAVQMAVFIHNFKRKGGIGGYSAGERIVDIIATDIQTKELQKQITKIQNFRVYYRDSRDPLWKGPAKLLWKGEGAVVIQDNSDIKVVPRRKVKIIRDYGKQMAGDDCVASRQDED
Human immunodeficiency virus type 1 integrase, sequence (Q7ZJM1 whole entry): as the sequence (Q7ZJM1 as listed by the source) above

`O=C(O)/C(O)=C/C(=O)c1cc(Cc2ccc(F)cc2F)cn(Cc2ccccc2F)c1=O`: the Activity result in data set [1], in data set [2] and in data set [5] was “Not Active” throughout. In data set [3], this molecule displayed an IC90 of 0.097 µM. In addition, the results for the IC50 (in data set [4]; against Cytochrome P450 3A4; on Cytochrome P450 2D6) were 0.006 µM, above 200 µM and above 200 µM, respectively.
